A selection: hits, their analogues and other compounds. The true share with any hit is near 9.3%.
tolC growth inh: growth inhibitors of E. coli tolC mutant, primary screen, strain BW25113 ΔtolC::kan, 384-well | growth inhibition, % at 10 µM (by protocol) | actives 2.2% (n = 65,000) | AID 573, 2007 | OD615;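 active = growth inhibition at or above a cutoff equal to the mean over every tested compound plus 3 SD, cut at about 60% in these data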;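 note: growth measured after 20 h incubation at 37 °C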
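Test system: tolC-deleted E. coli BW25113; medium: LB with kanamycin 50 µg/mL; compound: single-point testing at 10 µM; incubation: 20 h compound exposure of bacteria at 37 °C; signal: OD at 615 nm; evaluation: growth inhibition in percent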
DAT uptake mod: changed hDAT dopamine uptake under cocaine IC80, either direction, primary screen, cocaine antagonist project, cell-based, LLC-PK1 hDAT, [14C]-dopamine uptake, MLSMR. Sodium-dependent dopamine transporter (Homo sapiens), Q01959. LLC-PK1 hDAT cells, [14C]-dopamine uptake with cocaine IC80; actives deviate in either direction. B-score at 10 µM. actives 1.3% (n = 110,000);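 active = Z score or B-score, a plate-position-corrected score, falls beyond the plate's 99.7% confidence bounds, in either direction; inactive = both scores lie inside the 99.7% bounds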
Target sequence (Q01959 whole entry, looked up): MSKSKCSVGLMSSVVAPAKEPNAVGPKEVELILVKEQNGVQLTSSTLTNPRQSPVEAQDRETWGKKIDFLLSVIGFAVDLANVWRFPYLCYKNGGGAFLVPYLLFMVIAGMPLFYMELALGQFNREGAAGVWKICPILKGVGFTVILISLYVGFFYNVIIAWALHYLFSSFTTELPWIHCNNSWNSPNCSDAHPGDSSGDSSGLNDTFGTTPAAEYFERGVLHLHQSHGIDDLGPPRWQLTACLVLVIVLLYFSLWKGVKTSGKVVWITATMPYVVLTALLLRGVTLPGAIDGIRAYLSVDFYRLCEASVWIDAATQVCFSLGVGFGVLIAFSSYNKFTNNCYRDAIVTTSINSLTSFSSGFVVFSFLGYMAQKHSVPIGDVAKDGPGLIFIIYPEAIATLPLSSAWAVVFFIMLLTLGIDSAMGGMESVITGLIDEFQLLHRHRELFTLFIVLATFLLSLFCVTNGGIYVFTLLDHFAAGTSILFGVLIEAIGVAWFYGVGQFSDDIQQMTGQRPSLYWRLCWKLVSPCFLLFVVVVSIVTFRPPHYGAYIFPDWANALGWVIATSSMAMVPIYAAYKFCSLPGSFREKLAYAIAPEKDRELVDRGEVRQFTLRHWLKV
PostGolgi yeast: phenotypic screen on post-Golgi transport, primary screen; post-Golgi transport phenotypic cell assay; inhibition, % at 10 µM; actives 0.9% (n = 98,000); AID 739, 2007;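 note: yeast cells grown in 1536-well plates; yeast grown about 18 h at 30C before absorbance read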
Ecoli WT expand: growth inhibitors of wild-type E. coli, primary screen, strain BW25113, expanded library, OD600 | actives 0.15% (n = 98,000) | AID 710, 2007 | OD600 absorbance | growth inhibition, % at 100 µM;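 active = growth inhibition above about 50% at one test dose, limit read from the data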;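 note: growth measured after 20 h incubation at 37 °C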
D1 mod: D1 CRE-luciferase signal change, two-sided – cell-based, HEK293 D1, dopamine EC30, D1 allosteric modulator project, primary screen; dopamine EC30 potentiation; actives deviate in either direction; B-score at 10 µM; actives 5.9% (n = 58,000); AID 641, 2007;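 active = luminescence count or its row- and column-corrected plate score outside the 99.7% band of the plate's sample wells, on either side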
PostGolgi ctrl: growth inhibition of yeast control strain, primary screen, counter-screen for post-Golgi transport modulator project. efflux-deficient yeast background strain, growth absorbance A615, 16 h. inhibition, % at 10 µM. actives 5% (n = 98,000)
Numbers stand for hits; i = inactive; nt = not tested or not shown. Cut-off read from the data, not from the text of the source, unless noted: active = inhibition above about 30%; inactive = the rest.

SMILES | tolC growth inh | DAT uptake mod | PostGolgi yeast | Ecoli WT expand | D1 mod | PostGolgi ctrl
O=C1c2ccccc2C(=O)N1CCc1nc(-c2ccncc2)no1 | nt | i | i | i | nt | i
COc1ccccc1N1CCN(Cc2nc(N)nc(Nc3ccc(C)c(Cl)c3)n2)CC1 | 69 | i | i | i | i | i
CC(=O)C1=C(O)C(=O)N(c2nccs2)C1c1ccccc1 (configuration not stated) | nt | i | i | i | nt | i
CCCn1c(CNc2ccc(Br)cc2)nc2ccccc21 | 100.0 | i | i | i | i | 70.8
O=C(c1ccc(-c2ccccc2Cl)s1)N1CCOCC1 | nt | i | nt | nt | nt | nt
CC1Cc2ccccc2N1C(=O)CSc1nc2c(c(=O)n(C)c(=O)n2C)n1Cc1ccc(F)cc1 (configuration not stated) | nt | -6.9 | nt | nt | nt | nt
O=c1c2ccccc2c(-c2ccccc2)nn1Cc1ccc(Cl)cc1 | nt | i | i | i | nt | i
CC(=O)N(CCC(Cc1ccccc1)c1ccc2c(c1)OCO2)Cc1ccccc1F (configuration not stated) | nt | nt | i | i | nt | 36
CCC(=O)Nc1nonc1-c1nc2ccccc2n1CCC(C)C | i | i | i | i | i | 35.7
Cc1cc(=O)[nH]c2c1c(C)nn2C1CCOC(C)(C)C1 (configuration not stated) | nt | i | i | i | nt | i
COc1ccccc1Nc1nc(N)nc(CN2CCN(Cc3ccccc3)CC2)n1 | i | i | i | i | i | i
O=C(CCSc1ccc(Cl)cc1)NC12CC3CC(CC(C3)C1)C2 | nt | i | i | i | nt | 43
Cc1noc(C)c1CSCC(=O)N1CCN(c2ccc([N+](=O)[O-])cc2)CC1 | nt | i | i | i | nt | i
OCC[C@H]1C[C@@H](O)[C@H](O)[C@]2(CCCO2)O1 | nt | i | nt | nt | nt | nt
CCOc1ccc(OCC)c(NC(=O)CCn2cccc2)c1 | i | i | i | i | i | i
O=C1NC(=S)S/C1=C1\Sc2ccccc2N1CCCS(=O)(=O)O | i | i | i | i | -2.9 | i
CCC(CC)NC(=O)Cc1ccc(S(=O)(=O)N2CCOCC2)s1 | nt | i | i | i | nt | i
C=CCNC(=O)COc1ccc(Br)cc1Cl | i | i | i | i | i | i
COc1ccccc1Cn1nnc2c(=O)[nH]c(C3CCN(C(=O)c4ccccc4Cl)CC3)nc21 | i | i | i | i | i | i
CC(NC(=O)Cc1cccs1)c1ccc2c(c1)OCO2 (configuration not stated) | i | i | i | i | i | 37
O=C(CSCC(=O)N1CCCCC1)Nc1nc(-c2ccc(Cl)s2)cs1 | i | i | 32.2 | i | nt | 71.6
Cn1cccc1/C=N/n1cnnc1 | i | 2.76 | i | i | nt | i
O=C(NCc1cccnc1)C1c2ccccc2C(=O)N1C1CCCCCC1 (configuration not stated) | i | nt | i | i | i | i
CC(=O)c1c(C)[nH]c(C(=O)Nc2ccc3c(c2)OCCO3)c1C | i | i | i | i | -2.7 | i
COc1ccc(C)cc1NC(=O)CN1CCN(c2ccccc2F)CC1 | i | i | i | i | i | 38
SMILES | tolC growth inh | DAT uptake mod | PostGolgi yeast | Ecoli WT expand | D1 mod | PostGolgi ctrl
CCCCN1C=C(C(=O)OC)C(c2ccccc2C(F)(F)F)C(C(=O)OC)=C1 | nt | 3.1 | i | i | nt | i
O=C(Nc1nc(-c2ccccc2)cs1)NC1CCCCC1 | nt | i | i | i | nt | 50
COc1ccc(-c2[nH]ncc2-c2ccc(Cl)cc2)c(O)c1 | 98 | i | i | i | nt | 49
Cc1ccc(-n2c(SCc3cn4ccsc4n3)nc3ccccc3c2=O)cc1 | i | nt | i | i | i | i
Cc1cc(NC(=O)c2ccc(S(=O)(=O)N3CCOCC3)cc2)nc2c1c(=O)oc1ccccc12 | i | nt | 31 | i | nt | i
O=C(Nc1ccc(Oc2cccc3ccccc23)cc1)c1ccco1 | nt | 2.4 | i | i | nt | i
c1ccc(-c2noc(-c3cccc4ccccc34)n2)nc1 | i | i | i | i | -2.8 | i
O=C1c2ccccc2C(=O)N1CCCCCc1nc(-c2ccccc2)no1 | i | i | i | i | i | 49
O=C(CSCC(=O)N1CCCCC1)Nc1nc(-c2cccs2)cs1 | i | i | i | i | i | i
CCCCC(=O)NC(Nc1nc(C2CC2)cs1)(C(=O)OCC)C(F)(F)F (configuration not stated) | i | i | i | i | i | 36
CCN(CC)c1ccc(C(=O)Nc2cccc(F)c2)cc1 | 62 | i | i | i | i | i
Cc1cccc(S(=O)(=O)Nc2cccc(-c3cn4ccsc4n3)c2)c1 | i | i | i | i | i | 46.1
CCN1C(=O)N(C)[C@@H](c2ccccc2)C(C(C)=O)=C1C | nt | i | nt | nt | nt | nt
O=S(=O)(c1cccc2nsnc12)N1CCc2ccccc21 | i | i | i | i | i | i
Cc1cccc(CN(CC(=O)N/N=C/c2cccs2)S(=O)(=O)c2ccc(Cl)cc2)c1 | nt | i | i | i | nt | i
COc1ccc(-c2noc(CN3CCC(Cc4ccccc4)CC3)n2)cc1 | 67 | i | nt | nt | i | nt
CCCCn1nc(NC(=O)c2cccs2)c2cc3ccccc3nc21 | 91 | i | i | i | nt | i
C=CCNC(=O)c1ccccc1NC(=O)c1ccc(Cl)c(S(=O)(=O)Nc2ccccc2)c1 | nt | i | i | i | nt | i
Cc1ccc(C2CC(C(F)(F)F)n3nc(C(=O)NCCN4CCOCC4)cc3N2)cc1 (configuration not stated) | i | i | i | i | i | i
COc1ccc(C)cc1NC(=O)CN1CCN(S(=O)(=O)c2ccc(F)cc2)CC1 | i | i | i | i | i | 31
Cc1cc(C)n2nc(C(=O)NCc3ccccc3)cc2n1 | i | i | 42.9 | i | i | i
Cc1nnc(Sc2nc3ccccc3o2)c2ccccc12 | i | i | i | i | i | i
O=C(Nc1ccccc1O)c1ccccc1O | i | i | i | 63 | i | i
